Measurements from ChEMBL document CHEMBL1153892 (Bioorg Med Chem, 2009).
Calls of active or inactive are those of the source. The rule behind the calls is not given here.

Experiments:
[1] = target: T1, Dual specificity protein phosphatase 6 (Rattus norvegicus, UniProt Q64346); assay: Inhibition of histidine-tagged rat recombinant MKP3 catalytic domain expressed in Escherichia coli BL21(DE3)
T1 sequence (Q64346 whole entry): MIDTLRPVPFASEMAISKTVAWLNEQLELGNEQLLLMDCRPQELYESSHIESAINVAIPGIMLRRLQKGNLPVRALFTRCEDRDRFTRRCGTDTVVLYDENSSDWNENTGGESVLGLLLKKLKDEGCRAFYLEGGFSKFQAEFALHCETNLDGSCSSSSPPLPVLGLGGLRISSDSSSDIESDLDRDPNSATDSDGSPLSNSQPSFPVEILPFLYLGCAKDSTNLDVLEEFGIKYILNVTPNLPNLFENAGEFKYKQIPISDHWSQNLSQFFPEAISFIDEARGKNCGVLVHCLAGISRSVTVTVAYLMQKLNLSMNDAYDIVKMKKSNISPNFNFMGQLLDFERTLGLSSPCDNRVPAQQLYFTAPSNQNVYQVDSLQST
How it was run: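 Recombinant MKP-3 was expressed from a bacterial plasmid. Phosphatase activity was read from O-methyl fluorescein phosphate hydrolysis in a 25 μL final mixture, incubated 20 or 60 min at ambient temperature. Product fluorescence was read at excitation 485 nm and emission 530 nm. IC50 came from at least six inhibitor concentrations.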

A2780 [2] = assay: Antiproliferative activity against human A2780 cells assessed as growth inhibition after 2 days by microscopic analysis; assay type: functional, cell-based
[3] = target: T2, M-phase inducer phosphatase 2 (Homo sapiens, UniProt P30305); assay: Inhibition of histidine-tagged human recombinant Cdc25B catalytic domain expressed in Escherichia coli
T2 sequence (P30305 whole entry): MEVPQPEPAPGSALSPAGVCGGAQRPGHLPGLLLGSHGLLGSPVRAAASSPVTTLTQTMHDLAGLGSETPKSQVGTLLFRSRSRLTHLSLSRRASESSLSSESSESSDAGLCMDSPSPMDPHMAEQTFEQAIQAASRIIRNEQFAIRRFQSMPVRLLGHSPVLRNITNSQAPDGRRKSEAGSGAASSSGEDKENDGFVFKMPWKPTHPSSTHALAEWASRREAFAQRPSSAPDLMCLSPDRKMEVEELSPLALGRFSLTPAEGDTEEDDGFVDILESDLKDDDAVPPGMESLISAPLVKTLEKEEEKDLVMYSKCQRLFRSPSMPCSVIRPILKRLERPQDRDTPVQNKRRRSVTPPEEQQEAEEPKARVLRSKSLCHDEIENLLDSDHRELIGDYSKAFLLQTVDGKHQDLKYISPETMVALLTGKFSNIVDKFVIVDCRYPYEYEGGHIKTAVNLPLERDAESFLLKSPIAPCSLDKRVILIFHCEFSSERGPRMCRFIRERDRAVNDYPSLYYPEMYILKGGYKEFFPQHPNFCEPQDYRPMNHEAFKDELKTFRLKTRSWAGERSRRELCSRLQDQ

[4] = target: T3, Dual specificity protein phosphatase 1 (Mus musculus, UniProt P28563); assay: Inhibition of histidine-tagged mouse MKP1 catalytic domain expressed in […]
T3 sequence (P28563 whole entry): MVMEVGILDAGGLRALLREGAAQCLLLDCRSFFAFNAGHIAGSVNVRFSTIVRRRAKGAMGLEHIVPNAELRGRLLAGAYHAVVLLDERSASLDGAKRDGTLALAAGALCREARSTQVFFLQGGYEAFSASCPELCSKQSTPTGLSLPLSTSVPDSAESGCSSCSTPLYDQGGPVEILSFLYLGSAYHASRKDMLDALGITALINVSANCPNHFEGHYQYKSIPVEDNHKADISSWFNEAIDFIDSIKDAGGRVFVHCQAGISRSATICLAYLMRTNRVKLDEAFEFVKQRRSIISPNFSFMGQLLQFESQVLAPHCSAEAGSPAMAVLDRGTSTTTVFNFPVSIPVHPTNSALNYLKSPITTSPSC

A2780 [5] = assay: Antiproliferative activity against human A2780 cells after 2 days by alamar-blue assay; assay type: functional, cell-based; conditions: A2780, 48 h
[6] = target: T2, M-phase inducer phosphatase 2; assay: Inhibition of histidine-tagged full length human Cdc25B expressed in Escherichia coli
How it was run: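 His6-tagged full-length enzyme purified from E. coli on Ni-NTA resin. Substrate is O-methyl fluorescein phosphate. Buffer is 30 mM Tris pH 8.5, 75 mM NaCl, 1 mM EDTA, 0.033% BSA and 1 mM DTT (final). Incubation runs 20 or 60 min at ambient temperature. Fluorescence is read at ex 485 / em 530 nm. IC50 comes from at least six concentrations.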

Structure (SMILES) | IC50 [1] | Activity (A2780 [2]) | IC50 [3] | IC50 [4] | IC50 (A2780 [5]) | IC50 [6]
CC1=C(NCCO)C(=O)c2ccccc2C1=O | > 50 µM | Active | > 50 µM | > 50 µM |  | 
O=C1C=CC(=O)c2c(O)ccc(O)c21 [NAPHTHAZALIN] | 6.9 µM |  | 1 µM | 9.37 µM |  | 
CCOC1=CC(=O)C(=O)c2ccccc21 | 1.35 µM |  | 0.27 µM | 0.82 µM | 0.37 µM | 
O=C1c2cc3c(cc2C(=O)C2OC12)CCCC3 (stereo not given) | 49.9 µM |  | 22.3 µM | > 50 µM |  | 
O=C1c2ccccc2C(=O)c2ccccc21 [ANTHRAQUINONE] | > 50 µM |  | 9.51 µM | > 50 µM |  | 
O=C1C=CC(=O)c2ccccc21 [NAPHTHOQUINONE] | 19.8 µM |  | 2.76 µM | 8.45 µM | 2.3 µM | 
O=C1C2=C(C(=O)c3c(O)cccc31)S(=O)(=O)CCN2 | > 50 µM |  | 0.88 µM | 33.8 µM | 2.1 µM | 
O=C1C=CC(=O)C=C1 [BENZOQUINONE] | > 50 µM |  | > 50 µM | > 50 µM | 7.8 µM | 
CC1=CC(=O)c2ccccc2C1=O [MENADIONE] | 20.5 µM |  | 3.38 µM | 24 µM | 2.6 µM | 
O=C1C=C(NCCO)C(=O)c2ccccc21 | > 50 µM |  | > 50 µM | > 50 µM | 64 µM | 
O=C1C2=C(C(=O)c3cc4c(cc31)CCCC4)S(=O)(=O)CCN2 | > 50 µM |  | 2.3 µM | 38.7 µM |  | 
O=C1C2=C(C(=O)c3ccccc31)S(=O)(=O)CCN2 | 42.6 µM |  | 0.94 µM | 17.8 µM | 4.3 µM | 
O=C1C=CC(=O)c2c(O)cccc21 [JUGLONE] | 12.4 µM |  | 1.98 µM | 13 µM | 1.4 µM | 
C[C@@]12CCCc3coc(c31)C(=O)c1cc3c(cc12)C(=O)C1=C(NCCS1(=O)=O)C3=O [ADOCIAQUINONE B] | 1.53 µM |  | 0.11 µM | 1.1 µM |  | 0.08 µM
O=C1C=CC(=O)c2cc3c(cc21)CCCC3 | > 50 µM |  | 9.53 µM | 21.8 µM |  | 
